From paper PMC11609979 (Chemical Science, 2024)

What was measured:
[1] = system: A549 cells; experiment: Seahorse MitoStress Test; type: cell-based; settings: for Lowest concentration for inhibition of OCR, Dark: 1 h incubation, no irradiation
Method in brief: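 OCR/ECAR were measured by extracellular flux with sequential oligomycin, FCCP, then rotenone/antimycin A. Basal, maximal and non-mitochondrial respiration were derived. OCR IC50 was taken from maximal respiration. The phenotype map plots basal versus stressed states.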

[2] = system: A549 cells; experiment: Cell cytotoxicity; type: cell-based; settings: Homo sapiens, A549, 72 h, read-out: IC50 (±St. Dev.) Light
Method in brief: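 A549 cells were exposed to test compound and viability was read 72 h after treatment. Dark samples were protected from light. IC50 was taken from dose–response curves, n = 3.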

[3] = system: A549 cells; experiment: Seahorse Glycolytic Rate Test; type: cell-based; settings: irradiation with red light 660 nm
Method in brief: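 A549 cells were incubated 1 h with test compound, kept dark or irradiated. Irradiation used indigo 450 nm light (485 mW cm^-2) or red 660 nm light (16 mW cm^-2). Concentrations were chosen from light/dark cytotoxicity to keep cells viable. Glycolysis was blocked by 2-deoxyglucose injection, then non-glycolytic acidification was measured. Mitochondrial acidification was also read out.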

[4] = cited from earlier work

For `N.N.[Cl][Pt][Cl]` [Cisplatin], the “Lowest concentration for inhibition of OCR, Dark” value ([1]; A549 cells) was greater than 20 µM.
For `CCCCCCOC(C)c1c(C)c2cc3nc(c4c5[nH]c(cc6nc(cc1[nH]2)C(C)=C6CC)c(C)c5C(=O)C4)[C@@H](CCC(=O)O)[C@@H]3C` (stereo partly shown) [HPPH, 2-(1-hexyloxyethyl)-2-devinylpyropheophorbide-a], the IC50 [2] was 3700 nM, the “Concentration with PER showing no glycolytic activity” value [3] was 10 µM and the “Cellular respiration in the absence of light” value ([1]; A549 cells, 1 h, dark, Fig. 3A and C) was “unaffected”. The “Lowest concentration for inhibition of OCR, Dark” value ([1]; A549 cells) was 3 µM, the “Cellular respiration following irradiation” value ([1]; A549 cells, indigo light for 3, red light (660 nm) for HPPH, Fig. 3B and D) was “marked concentration-dependent decrease” and the “Fold lower than the IC50 for cytotoxicity (quiescent phenotype concentration)” value ([1]; A549 cells, red light) was 10 fold. The “Concentration inducing the quiescent phenotype” value ([1]; A549 cells, red light, Fig. S10) was 0.37 µM, the IC50 ([1]; Homo sapiens, A549, read-out: OCR IC50 (from maximal respiration dose-response)) was 1200 nM and the “log P” value [4] was roughly 6.0.
